In series [1] the test system is Caco-2. As to the kind of experiment: Induction of morphological changes in human Caco-2 cells assessed as densification of cytoskeleton at 1 ug/ml incubated for 48 hrs by Hoechst 3342 and phalloidin staining based confocal microscopic analysis. The settings on record: dose 1.0 µg/ml. Type of series: functional, cell-based. In outline:
(§1)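 Caco-2 cells (40 000/well) were exposed for 48 h, then fixed in 3.7% PFA and permeabilised with Triton X100/BSA. Actin was stained with phalloidin and nuclei with Hoechst 3342, and cells were viewed by confocal microscopy.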

Series [2] concerns Caco-2. As to the kind of experiment: Cytotoxicity against human Caco-2 cells assessed as cell death. The class given is functional, cell-based.
For series [3], the system named is Colorectal epithelial cell. As to the kind of experiment: Cytostatic activity against human Colorectal epithelial cells isolated from patient with fistulized sigmoiditis cultured as organoids at 1 ug/ml incubated for 48 hrs by CellTiter-Glo luminescence assay. Type of series: functional, cell-based. The settings on record: dose 1.0 µg/ml. The method in brief: (§2)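 Primary colonic epithelial cells (3 control and 2 CRC patients) were expanded as organoids or spheroids in Matrigel with EGF/noggin/Wnt3a/R-spondin medium. Single cells were seeded at 2500/well and allowed 48 h to form colonoids, then exposed for 48 h at 0.01, 0.1 or 1 µg/mL, with 5FdU at 1 µg/mL as positive control. Viability was read by CellTiter-Glo luminescence versus DMSO or medium control.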

Series [4] deals with Caco-2. As to the kind of experiment: Cytostatic activity against human Caco-2 cells assessed as inhibition of cell growth at 1 ug/ml preincubated for 15 mins with PKCalpha inhibitor, Go6976 followed by compound addition and measured after 48 hrs by MTS assay. Type of series: functional, cell-based. The note with it: dose 1.0 µg/ml. The method in brief: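 Caco-2 cells (40 000/well) were pretreated with 0.2 µM Gö6976 for 15 min, then given compound at 1 µg/mL for 48 h. MTS absorbance was read at 490 nm and activity calculated relative to DMSO controls; triplicates, 1–3 independent experiments, two-way ANOVA.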
Background: Formazan colour is commonly taken as a measure of viable cells.

Series [5] concerns the target RAC-alpha serine/threonine-protein kinase (Homo sapiens) (UniProt P31749). As to the kind of experiment: Inhibition of AKT in human Caco-2 cells assessed as reduction in phosphorylation at serine 473 residue at 1 ug/ml incubated for 48 hrs by Western blot analysis. Type of series: cell-based. The settings on record: dose 1.0 µg/ml. The method in brief:
(§3)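 Caco-2 cells (0.25 × 10^6/well) were treated at 1 µg/mL for 48 h and lysed in pH 7.4 Tris/NaCl/Triton/EDTA buffer with protease and phosphatase inhibitors. 30 µg protein was run per lane on 4–15% gels and blotted for pSer9-GSK3β, total GSK3β, pSer473-Akt, total Akt and β-catenin, with actin as loading control. Detection was by ECL; n=2, t-test versus DMSO.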

Series [6] relates to Caco-2. As to the kind of experiment: Upregulation of AKT protein expression in human Caco-2 cells at 1 ug/ml incubated for 48 hrs by Western blot analysis. Type of series: functional, cell-based. The note with it: dose 1.0 µg/ml. The method in brief:
as §3

Series [7] addresses Glycogen synthase kinase-3 beta (Homo sapiens) (UniProt P49841). Briefly: Inhibition of GSK3beta in human Caco-2 cells assessed as increase in phosphorylation at serine 9 residue at 1 ug/ml incubated for 48 hrs by Western blot analysis. Type of series: cell-based. The note with it: dose 1.0 µg/ml. In outline: as §3
(In general: Immunoblotting shows a protein as a band on a membrane.)

A short description of series [8]: Cytostatic activity against human Colorectal epithelial cells isolated from patient with well-differentiated colonic adenocarcinoma and undergone nine courses of chemotherapy cultured as organoids assessed as inhibition of cell growth at 0.1 ug/ml incubated for 48 hrs by CellTiter-Glo luminescence assay relative to control. The class given is functional. The method in brief:
as §2
On the technique in general: In ATP-based viability assays light output follows the ATP content of the culture.

The subject of series [9] is Caco-2. Briefly: Induction of morphological changes in human Caco-2 cells assessed as cellular aggregates formation at 0.125 ug/ml incubated for 48 hrs by Hoechst 3342 and phalloidin staining based confocal microscopic analysis. Type of series: functional, cell-based. The note with it: dose 0.125 µg/ml. The method in brief: as §1
In series [10] the test system is Caco-2. Briefly: Induction of morphological changes in human Caco-2 cells assessed as reorganization of epithelial tissue architecture at 1 ug/ml incubated for 48 hrs by Hoechst 3342 and phalloidin staining based confocal microscopic analysis. The note with it: dose 1.0 µg/ml. Type of series: functional, cell-based. In outline: as §1
The test system of series [11] is Caco-2. As to the kind of experiment: Cytostatic activity against human Caco-2 cells assessed as inhibition of cell growth at 1 ug/ml preincubated for 30 mins with CRT0066854 hydrochloride followed by compound addition and measured after 48 hrs by MTS assay. The class given is functional, cell-based. The settings on record: dose 1.0 µg/ml. In outline: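 Caco-2 cells were pretreated for 30 min with CRT0066854 hydrochloride (2.5 µM; 0.625 and 1.25 µM also tested), then given compound at 1 µg/mL for 48 h. MTS absorbance was read at 490 nm relative to DMSO controls; n=3, t-test.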

In series [12] the test system is Caco-2. Briefly: Effect on phosphorylated MEK at Ser217/221 level in human Caco-2 cells at 1 ug/ml measured after 48 hrs by Western blot analysis. The class given is functional, cell-based. The settings on record: dose 1.0 µg/ml. The method in brief: (§4)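 Caco-2 cells (0.25 × 10^6/well) were treated at 1 µg/mL for 48 h, with or without 30 min pretreatment with 2.5 µM CRT0066854. Lysates (30 µg protein) were blotted for pSer217/221-MEK and total MEK, with actin as loading control. Detection was by ECL; n=2, t-test versus DMSO.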

In series [13] the test system is Colorectal epithelial cell. Briefly: Cytostatic activity against human Colorectal epithelial cells isolated from left colon of patient with recurrent diverticulitis cultured as organoids at 1 ug/ml incubated for 48 hrs by CellTiter-Glo luminescence assay. Type of series: functional, cell-based. The settings on record: dose 1.0 µg/ml. The method in brief: as §2

The subject of series [14] is Caco-2. Briefly: Upregulation of phosphorylated MEK at Ser217/221 level in human Caco-2 cells at 1 ug/ml preincubated for 30 mins with CRT0066854 hydrochloride followed by compound addition and measured after 48 hrs by Western blot analysis. The class given is functional, cell-based. The note with it: dose 1.0 µg/ml. The method in brief: as §4
Series [15] deals with Caco-2. As to the kind of experiment: Downregulation of PKCalpha expression in human Caco-2 cells at 1 ug/ml incubated for 48 hrs by immunostaining based confocal microscopic analysis. Type of series: functional, cell-based. The note with it: dose 1.0 µg/ml. In outline: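 Caco-2 cells were seeded at 40 000/well and treated for 48 h as in the viability assay. They were fixed in 3.7% PFA for 20 min and permeabilised in HBSS/0.5% Triton X100/1% BSA. Anti-PKCζ (1/50) or anti-PKCα (1/200) was applied overnight at 4°C, then Alexa 488 secondary for 45 min. Phalloidin and Hoechst counterstained the cells before confocal imaging; PKCα signal was quantified by immunofluorescence.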

A short description of series [16]: Cytostatic activity against human Colorectal epithelial cells isolated from patient with well-differentiated colonic adenocarcinoma cultured as organoids assessed as inhibition of cell growth at 0.1 ug/ml incubated for 48 hrs by CellTiter-Glo luminescence assay relative to control. Type of series: functional. In outline: as §2
Series [17] in a line: Cytotoxicity against HIEC-6 cells assessed as inhibition of cell growth at 1 ug/ml incubated for 48 hrs by MTS assay. Type of series: toxicity, cell-based. The settings on record: human, hiec-6, 48 h, dose 1 µg/ml. The method in brief: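 HIEC6 cells were grown in OPTIMEM with GlutaMAX, Hepes and 10 ng/mL EGF and seeded at 60 000/well 48 h before dosing. Cells were exposed to 1 µg/mL for 48 h, and viability was read by MTS absorbance at 490 nm versus DMSO; 3 independent experiments, t-test.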

Series [18] relates to Colorectal epithelial cell. As to the kind of experiment: Cytostatic activity against human Colorectal epithelial cells isolated from left colon of patient with sigmoido-vaginal fistula for diverticulitis cultured as organoids at 1 ug/ml incubated for 48 hrs by CellTiter-Glo luminescence assay. Type of series: functional, cell-based. The note with it: dose 1.0 µg/ml. In outline: as §2

The test system of series [19] is Caco-2. Briefly: Induction of morphological changes in human Caco-2 cells assessed as cellular aggregation at 1 ug/ml preincubated for 15 mins with PKCalpha inhibitor, Go6976 followed by compound addition and measured after 48 hrs by immunostaining based confocal microscopic analysis. The note with it: dose 1.0 µg/ml. The class given is functional, cell-based. The method in brief: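 Caco-2 cells were given 0.2 µM Gö6976 for 15 min before compound at 1 µg/mL for 48 h. PKCα was immunostained, nuclei and cytoskeleton were labelled, and cells were imaged by confocal microscopy (20X objective) in duplicate from one experiment.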

The subject of series [20] is Colorectal epithelial cell. Briefly: Cytostatic activity against human Colorectal epithelial cells isolated from patient with well-differentiated colonic adenocarcinoma cultured as organoids at 1 ug/ml incubated for 48 hrs by CellTiter-Glo luminescence assay. The settings on record: dose 1.0 µg/ml. The class given is functional, cell-based. In outline:
as §2

Structures are written as SMILES. Calls of active or inactive are those of the source. The calls are words filed in the database; no cut-off is given here.

Sequence of RAC-alpha serine/threonine-protein kinase (Homo sapiens) (P31749 whole entry): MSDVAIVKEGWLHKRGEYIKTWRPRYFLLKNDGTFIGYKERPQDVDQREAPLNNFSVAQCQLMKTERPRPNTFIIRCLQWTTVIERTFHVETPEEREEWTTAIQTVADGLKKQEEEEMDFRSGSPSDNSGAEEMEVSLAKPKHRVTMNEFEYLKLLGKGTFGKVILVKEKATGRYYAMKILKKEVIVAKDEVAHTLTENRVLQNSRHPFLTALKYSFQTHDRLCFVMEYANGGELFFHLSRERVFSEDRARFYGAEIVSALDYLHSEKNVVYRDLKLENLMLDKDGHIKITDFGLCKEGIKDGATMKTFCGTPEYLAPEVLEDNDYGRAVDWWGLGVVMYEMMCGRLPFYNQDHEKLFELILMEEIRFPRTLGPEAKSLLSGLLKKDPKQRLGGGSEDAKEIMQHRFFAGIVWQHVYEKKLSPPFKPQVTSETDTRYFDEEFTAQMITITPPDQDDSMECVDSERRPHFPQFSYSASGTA
Sequence of Glycogen synthase kinase-3 beta (Homo sapiens) (P49841 whole entry, looked up): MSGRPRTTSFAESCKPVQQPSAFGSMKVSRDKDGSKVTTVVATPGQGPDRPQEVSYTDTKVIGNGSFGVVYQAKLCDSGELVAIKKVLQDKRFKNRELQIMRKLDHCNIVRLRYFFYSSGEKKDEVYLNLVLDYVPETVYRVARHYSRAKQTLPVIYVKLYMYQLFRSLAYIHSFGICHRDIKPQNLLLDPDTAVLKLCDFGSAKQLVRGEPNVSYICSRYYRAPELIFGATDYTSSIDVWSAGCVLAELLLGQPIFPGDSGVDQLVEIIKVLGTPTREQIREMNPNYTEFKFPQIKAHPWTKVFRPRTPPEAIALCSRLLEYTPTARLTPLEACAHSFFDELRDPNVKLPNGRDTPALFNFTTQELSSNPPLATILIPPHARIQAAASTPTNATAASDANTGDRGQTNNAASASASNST

On to `C=C(C)[C@]12C[C@@H](C)[C@@]34O[C@](/C=C/C=C/CCCCCCCCC)(O[C@@H]1[C@@H]3[C@@H]1O[C@]1(CO)[C@@H](O)[C@]1(O)C(=O)C(C)=C[C@H]14)O2`, for which the outcome in [1], in [3], in series [4], in series [6], in [9] and in series [10] was Active. The outcome in series [13], in [14], in series [15], in series [18], in [19] and in [20] was Active. The outcome in [2], in series [11] and in series [12] was inactive. The inhibition entry in series [5] and in series [7] was “Active” in each case. The inhibition at 0.1 µg/mL in [8] and in series [16] was 40% in each case. The Activity entry in series [17] was “Non-Toxic”.

With `C=C(C)[C@]12C[C@@H](C)[C@@]34O[C@](/C=C/[C@@H]5O[C@H]5CCCCCCCCC)(O[C@@H]1[C@@H]3[C@@H]1O[C@]1(CO)[C@@H](O)[C@]1(O)C(=O)C(C)=C[C@H]14)O2`, the result in [1], in series [3], in series [4], in series [6], in series [9] and in series [10] was Active. The outcome in series [13], in [14], in series [15], in series [18], in series [19] and in series [20] was Active. Besides, the result in series [2], in series [11] and in [12] was inactive. Moreover, the inhibition result in series [5] and in series [7] was “Active” each time. Also, the inhibition at 0.1 µg/mL in [8] and in [16] was 40% in each case. Further, the Activity entry in series [17] is reported as “Non-Toxic”.

One may read the inhibition as how much of the control response was suppressed.

The values above are taken from ChEMBL document CHEMBL5325455, “Daphnanes diterpenes from the latex of Hura crepitans L. and their PKCζ-dependent anti-proliferative activity on colorectal cancer cells” (Bioorg Med Chem, 2023).
